# From ChEMBL document CHEMBL3085677, “Novel coumarin-3-carboxamides bearing N-benzylpiperidine moiety as potent acetylcholinesterase inhibitors” (Eur J Med Chem, 2013)
# Activity calls are given as the source filed them. The rule behind the calls is not given here.
# Legend:
# [1] = Cytotoxicity against rat PC12 cells at 1 to 100 uM after 24 hrs by MTT assay; type: cell-based; conditions: pc-12, 24 h
# PC-12 = assay: Protection against H2O2-induced cell death in rat PC12 cells pretreated at 1 to 100 uM for 3 hrs before H2O2 challenge using DAPI staining method; type: functional, cell-based
# Summary of the method: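 Rat PC12 cells grown in RPMI 1640 with 10% FCS and penicillin/streptomycin, plated at 10^4 cells/well. Held 2 days serum-free, then given NGF 50 ng/ml for 5 days until neurites formed. Pretreated 3 h at three compound levels before H2O2 challenge. Apoptosis judged by DAPI added to live cells for 20 min. Viability read by MTT after 24 h.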
# [2] = Selectivity index, ratio of IC50 for equine serum BChE to IC50 for electric eel AChE
# Summary of the method: (§1)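 Ellman-type assay at 25 °C with eel AChE (Type V-S) or equine serum BuChE, added as a 2.5 unit/mL enzyme solution. Medium was 0.1 M phosphate buffer pH 8.0 with DTNB added from a 0.01 M solution. Inhibitor was preincubated 15 min before acetylthiocholine or butyrylthiocholine iodide. ΔA412 was read over 6 min, corrected against a non-enzymatic blank. Five concentrations in triplicate gave 20–80% inhibition. IC50 came graphically from log-concentration curves, mean of three experiments; SI = IC50 BuChE/IC50 AChE.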
# Cholinesterase = Cholinesterase (Equus caballus, UniProt P81908); assay: Inhibition of equine serum BChE using butyrylthiocholine iodide as substrate preincubated for 15 mins prior to substrate addition by Ellman's method; summary of the method: as §1
# Sequence of Cholinesterase (P81908 whole entry): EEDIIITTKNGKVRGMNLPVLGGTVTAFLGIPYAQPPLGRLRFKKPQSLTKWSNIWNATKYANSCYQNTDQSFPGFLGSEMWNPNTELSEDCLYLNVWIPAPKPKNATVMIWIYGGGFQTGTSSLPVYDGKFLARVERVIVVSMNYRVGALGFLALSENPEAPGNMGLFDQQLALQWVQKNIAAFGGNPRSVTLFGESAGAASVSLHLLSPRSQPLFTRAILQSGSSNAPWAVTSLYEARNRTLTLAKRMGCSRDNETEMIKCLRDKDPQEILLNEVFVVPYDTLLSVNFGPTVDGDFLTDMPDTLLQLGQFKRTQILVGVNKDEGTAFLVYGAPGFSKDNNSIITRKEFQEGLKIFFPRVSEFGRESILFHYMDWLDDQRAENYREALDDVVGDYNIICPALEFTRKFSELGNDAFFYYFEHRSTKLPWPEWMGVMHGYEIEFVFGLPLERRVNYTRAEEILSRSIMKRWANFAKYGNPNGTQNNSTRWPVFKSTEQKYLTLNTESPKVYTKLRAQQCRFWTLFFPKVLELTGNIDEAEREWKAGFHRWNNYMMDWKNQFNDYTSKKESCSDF
# Acetylcholinesterase = Acetylcholinesterase (Electrophorus electricus, UniProt O42275); assay: Inhibition of electric eel AChE using acetylcholine as substrate preincubated for 15 mins prior to substrate addition by Ellman's method
# Sequence of Acetylcholinesterase (O42275 whole entry): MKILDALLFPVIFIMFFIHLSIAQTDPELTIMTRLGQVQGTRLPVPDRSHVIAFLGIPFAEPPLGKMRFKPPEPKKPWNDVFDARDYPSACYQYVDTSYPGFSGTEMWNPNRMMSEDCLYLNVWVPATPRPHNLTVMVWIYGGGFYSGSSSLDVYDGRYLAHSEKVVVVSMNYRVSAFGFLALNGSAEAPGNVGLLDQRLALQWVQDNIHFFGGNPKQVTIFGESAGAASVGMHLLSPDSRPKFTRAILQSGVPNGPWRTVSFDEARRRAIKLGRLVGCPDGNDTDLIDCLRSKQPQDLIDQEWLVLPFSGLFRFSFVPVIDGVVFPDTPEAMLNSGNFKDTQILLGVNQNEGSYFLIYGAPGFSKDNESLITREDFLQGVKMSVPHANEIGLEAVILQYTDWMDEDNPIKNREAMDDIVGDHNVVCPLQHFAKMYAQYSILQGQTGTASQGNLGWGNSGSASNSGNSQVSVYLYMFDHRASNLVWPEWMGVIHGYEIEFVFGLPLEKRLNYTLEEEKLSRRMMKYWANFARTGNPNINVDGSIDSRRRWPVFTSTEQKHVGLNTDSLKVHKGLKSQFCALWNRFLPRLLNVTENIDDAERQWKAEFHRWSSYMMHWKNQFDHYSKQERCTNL
# [3] = target: Acetylcholinesterase (Electrophorus electricus) (UniProt O42275); assay: Mixed-type inhibition of electric eel AChE using acetylcholine as substrate by Lineweaver-Burk plot method
# Sequence of Acetylcholinesterase (Electrophorus electricus) (O42275 24-633 limits assumed): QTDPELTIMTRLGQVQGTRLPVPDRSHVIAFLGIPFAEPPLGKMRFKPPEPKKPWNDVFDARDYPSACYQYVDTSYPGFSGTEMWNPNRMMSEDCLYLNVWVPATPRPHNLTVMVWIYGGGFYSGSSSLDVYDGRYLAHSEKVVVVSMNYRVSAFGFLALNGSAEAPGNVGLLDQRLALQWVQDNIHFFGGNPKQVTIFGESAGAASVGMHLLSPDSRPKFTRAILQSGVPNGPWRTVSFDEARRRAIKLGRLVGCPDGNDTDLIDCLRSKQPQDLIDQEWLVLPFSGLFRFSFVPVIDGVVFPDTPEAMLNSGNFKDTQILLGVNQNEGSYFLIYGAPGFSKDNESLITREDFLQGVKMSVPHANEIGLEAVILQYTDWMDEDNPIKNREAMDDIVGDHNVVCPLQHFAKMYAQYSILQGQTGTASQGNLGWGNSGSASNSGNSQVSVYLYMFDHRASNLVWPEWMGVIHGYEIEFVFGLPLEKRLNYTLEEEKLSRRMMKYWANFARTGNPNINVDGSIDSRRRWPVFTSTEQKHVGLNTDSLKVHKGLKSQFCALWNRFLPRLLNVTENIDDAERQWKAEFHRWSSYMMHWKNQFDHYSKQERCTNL
# Summary of the method: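 Kinetics used eel AChE with inhibitor fixed at 0.357, 3.57 or 11.9 nM. Initial velocities were measured across several acetylthiocholine concentrations. Reciprocal velocity (1/v) was plotted against 1/[ATCh] (double-reciprocal plot).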
# [4] = target: Acetylcholinesterase (Electrophorus electricus) (UniProt O42275); assay: Ratio of donepezil IC50 to compound IC50 for electric eel AChE using acetylcholine as substrate preincubated for 15 mins prior to substrate addition by Ellman's method
SMILES,Activity [1],Activity (PC-12),Ratio IC50 [2],IC50 (Cholinesterase) [nM],IC50 (Acetylcholinesterase) [nM],inhibition [3],Ratio IC50 [4]
O=C(NCCC1CCN(Cc2ccccc2)CC1)c1cc2cc(Br)ccc2oc1=O,Non-toxic,Active,210,420,2,–,–
COc1ccc2cc(C(=O)NC3CCN(Cc4ccccc4)CC3)c(=O)oc2c1,–,–,147,27000,183,–,–
O=C(NC1CCN(Cc2ccccc2)CC1)c1cc2cc([N+](=O)[O-])ccc2oc1=O,–,–,51,22000,430,–,–
COc1ccc2cc(C(=O)NCCC3CCN(Cc4ccccc4)CC3)c(=O)oc2c1,Non-toxic,Active,71,357,5,–,–
O=C(NCCC1CCN(Cc2ccccc2)CC1)c1cc2cc(O)ccc2oc1=O,–,–,222,15600,70,–,–
O=C(NC1CCN(Cc2ccccc2)CC1)c1cc2cc(Br)ccc2oc1=O,–,–,1400,42000,30,–,–
O=C(NCCC1CCN(Cc2ccccc2)CC1)c1cc2ccccc2oc1=O,–,–,14,371,26,–,–
COc1cccc2cc(C(=O)NC3CCN(Cc4ccccc4)CC3)c(=O)oc12,–,–,32,20000,633,–,–
O=C(NCCC1CCN(Cc2ccccc2)CC1)c1cc2ccc(O)cc2oc1=O,–,–,321,46000,143,–,–
O=C(NC1CCN(Cc2ccccc2)CC1)c1cc2ccc(O)cc2oc1=O,–,–,32,55000,1700,–,–
O=C(NC1CCN(Cc2ccccc2)CC1)c1cc2ccccc2oc1=O,–,–,14,17000,1200,–,–
O=C(NCCC1CCN(Cc2ccccc2)CC1)c1cc2cc([N+](=O)[O-])ccc2oc1=O,Non-toxic,Active,26300,7900,0.3,Active,46
COc1cccc2cc(C(=O)NCCC3CCN(Cc4ccccc4)CC3)c(=O)oc12,–,–,9000,18000,2,–,–
